pIC50: −log10 of the molar value.
Columns and labels:
[1] = molecular target: T1, MAP kinase-activated protein kinase 5 (Homo sapiens) (UniProt Q8IW41); assay: Inhibition of PRAK1 at 30 uM by microfluidic mobility shift assay
T1 sequence (whole entry): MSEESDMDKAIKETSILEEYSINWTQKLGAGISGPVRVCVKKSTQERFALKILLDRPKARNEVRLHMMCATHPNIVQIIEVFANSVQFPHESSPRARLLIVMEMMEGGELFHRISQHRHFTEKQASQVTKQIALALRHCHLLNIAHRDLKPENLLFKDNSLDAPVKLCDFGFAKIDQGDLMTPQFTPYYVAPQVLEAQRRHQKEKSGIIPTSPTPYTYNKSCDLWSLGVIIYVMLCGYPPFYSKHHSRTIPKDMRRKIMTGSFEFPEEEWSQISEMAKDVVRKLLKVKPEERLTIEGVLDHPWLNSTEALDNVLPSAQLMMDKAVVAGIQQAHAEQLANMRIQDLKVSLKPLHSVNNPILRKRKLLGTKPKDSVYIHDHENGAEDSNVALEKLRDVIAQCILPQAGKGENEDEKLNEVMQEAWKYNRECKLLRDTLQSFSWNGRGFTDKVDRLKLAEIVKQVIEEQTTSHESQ
Method in brief: (§1)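 Single-concentration screen, singlicate, 30 uM final (diluted from 1 mM DMSO solutions), fluorescently tagged peptide substrate appropriate to each kinase, ATP at apparent Km for each protein. Phosphorylated and unphosphorylated peptides separated electrophoretically; conversion is the phosphorylated peak area over the sum of both peaks. No-inhibitor and no-ATP controls; H89 reference on each plate.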

[2] = molecular target: Ribosomal protein S6 kinase alpha-1 (Homo sapiens) (UniProt Q15418); assay: Inhibition of RSK1 at 30 uM by microfluidic mobility shift assay; method in brief: as §1
[3] = molecular target: T2, Tyrosine-protein kinase Lyn (Homo sapiens, UniProt P07948); assay: Inhibition of LYN at 30 uM by microfluidic mobility shift assay; method in brief: as §1
[4] = molecular target: T3, Tyrosine-protein kinase ABL1 (Homo sapiens, UniProt P00519); assay: Inhibition of ABL at 30 uM by microfluidic mobility shift assay; method in brief: as §1
[5] = molecular target: T4, Aurora kinase A (Homo sapiens) (UniProt O14965); assay: Inhibition of AurA at 30 uM by microfluidic mobility shift assay; method in brief: as §1
T4 sequence (whole entry): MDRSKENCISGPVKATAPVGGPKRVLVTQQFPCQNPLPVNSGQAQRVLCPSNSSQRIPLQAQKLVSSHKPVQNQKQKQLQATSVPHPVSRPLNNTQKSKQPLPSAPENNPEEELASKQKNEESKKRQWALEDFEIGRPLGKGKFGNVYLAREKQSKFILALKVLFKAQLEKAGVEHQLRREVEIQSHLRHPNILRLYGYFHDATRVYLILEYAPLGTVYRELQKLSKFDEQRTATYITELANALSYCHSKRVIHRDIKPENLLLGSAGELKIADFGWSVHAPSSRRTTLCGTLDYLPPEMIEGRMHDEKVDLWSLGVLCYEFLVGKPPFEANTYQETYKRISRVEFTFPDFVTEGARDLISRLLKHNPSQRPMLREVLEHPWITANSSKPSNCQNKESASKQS

[6] = molecular target: Ribosomal protein S6 kinase alpha-5 (Homo sapiens) (UniProt O75582); assay: Inhibition of MSK1 at 30 uM by microfluidic mobility shift assay; method in brief: as §1
[7] = molecular target: T5, Tyrosine-protein kinase Fyn (Homo sapiens, UniProt P06241); assay: Inhibition of FYN at 30 uM by microfluidic mobility shift assay; method in brief: as §1
[8] = Aqueous solubility of the compound by HPLC analysis; type: physicochemical; conditions: water
Method in brief: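 Solubility determined by HPLC measurement of the concentration in saturated aqueous solutions of the compounds.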

[9] = molecular target: T6, Proto-oncogene tyrosine-protein kinase Src (Homo sapiens, UniProt P12931); assay: Inhibition of SRC at 30 uM by microfluidic mobility shift assay; method in brief: as §1
[10] = molecular target: T5, Tyrosine-protein kinase Fyn; assay: Inhibition of FYN by microfluidic mobility shift assay
Method in brief: (§2)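 IC50 determined in the mobility shift format: a fluorescently tagged peptide substrate appropriate to each kinase, ATP at its apparent Km for each protein, and electrophoretic separation of phospho and unphosphorylated peptide. Percent conversion is the ratio of the phosphopeptide peak area to the total peak area. Controls were no inhibitor and no ATP.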

MCF7 = assay: Growth inhibition of human MCF7 cells at 0.039 uM; type: functional; conditions: read-out: GI
[11] = Inhibition of PKA at 30 uM by microfluidic mobility shift assay; method in brief: as §1
[12] = molecular target: Insulin receptor (Homo sapiens) (UniProt P06213); assay: Inhibition of INSR at 30 uM by microfluidic mobility shift assay; method in brief: as §1
[13] = molecular target: Serine/threonine-protein kinase Chk2 (Homo sapiens, UniProt O96017); assay: Inhibition of CHK2 at 30 uM by microfluidic mobility shift assay; method in brief: as §1
[14] = molecular target: Mitogen-activated protein kinase 3 (Homo sapiens) (UniProt P27361); assay: Inhibition of ERK1 at 30 uM by microfluidic mobility shift assay; method in brief: as §1
[15] = molecular target: Glycogen synthase kinase-3 beta (Homo sapiens) (UniProt P49841); assay: Inhibition of GSK3B at 30 uM by microfluidic mobility shift assay; method in brief: as §1
[16] = molecular target: T7, Mitogen-activated protein kinase 14 (Homo sapiens, UniProt Q16539); assay: Inhibition of p38alpha at 30 uM by microfluidic mobility shift assay; method in brief: as §1
[17] = molecular target: T2, Tyrosine-protein kinase Lyn; assay: Inhibition of LYN by microfluidic mobility shift assay; method in brief: as §2
[18] = molecular target: T7, Mitogen-activated protein kinase 14; assay: Inhibition of p38alpha by microfluidic mobility shift assay; method in brief: as §2
[19] = molecular target: RAC-beta serine/threonine-protein kinase (Homo sapiens) (UniProt P31751); assay: Inhibition of AKT2 at 30 uM by microfluidic mobility shift assay; method in brief: as §1
[20] = molecular target: T8, Serine/threonine-protein kinase D2 (Homo sapiens) (UniProt Q9BZL6); assay: Inhibition of PKD2 at 30 uM by microfluidic mobility shift assay; method in brief: as §1
T8 sequence (whole entry): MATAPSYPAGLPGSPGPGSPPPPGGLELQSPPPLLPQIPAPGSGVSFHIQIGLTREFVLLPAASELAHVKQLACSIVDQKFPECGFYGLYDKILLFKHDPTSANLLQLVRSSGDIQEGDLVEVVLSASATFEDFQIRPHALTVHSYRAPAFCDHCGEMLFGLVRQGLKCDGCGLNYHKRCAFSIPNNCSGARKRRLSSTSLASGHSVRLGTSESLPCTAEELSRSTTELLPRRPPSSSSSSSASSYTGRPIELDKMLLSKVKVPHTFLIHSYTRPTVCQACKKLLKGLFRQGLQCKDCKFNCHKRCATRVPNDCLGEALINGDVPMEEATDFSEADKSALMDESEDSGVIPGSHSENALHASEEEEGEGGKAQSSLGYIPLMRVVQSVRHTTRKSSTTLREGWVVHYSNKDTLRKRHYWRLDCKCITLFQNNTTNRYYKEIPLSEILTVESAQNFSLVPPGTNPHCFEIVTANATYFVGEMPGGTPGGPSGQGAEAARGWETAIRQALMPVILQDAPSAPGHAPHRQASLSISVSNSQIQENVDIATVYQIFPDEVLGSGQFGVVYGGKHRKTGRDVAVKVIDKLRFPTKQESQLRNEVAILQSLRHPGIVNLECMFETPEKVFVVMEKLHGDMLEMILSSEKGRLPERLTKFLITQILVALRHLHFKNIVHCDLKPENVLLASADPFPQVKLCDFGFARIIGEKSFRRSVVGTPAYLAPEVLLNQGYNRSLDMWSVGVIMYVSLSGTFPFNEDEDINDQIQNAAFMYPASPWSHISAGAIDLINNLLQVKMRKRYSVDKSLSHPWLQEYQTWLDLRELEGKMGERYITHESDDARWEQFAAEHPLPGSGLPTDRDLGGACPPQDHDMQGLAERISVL

[21] = molecular target: T6, Proto-oncogene tyrosine-protein kinase Src; assay: Inhibition of SRC by microfluidic mobility shift assay; method in brief: as §2
[22] = molecular target: RAC-alpha serine/threonine-protein kinase (Homo sapiens) (UniProt P31749); assay: Inhibition of AKT1 at 30 uM by microfluidic mobility shift assay; method in brief: as §1
[23] = molecular target: T9, Tyrosine-protein kinase Lck (Homo sapiens, UniProt P06239); assay: Inhibition of LCK at 30 uM by microfluidic mobility shift assay; method in brief: as §1
Target sequence in this assay (P06239 2-509 limits assumed): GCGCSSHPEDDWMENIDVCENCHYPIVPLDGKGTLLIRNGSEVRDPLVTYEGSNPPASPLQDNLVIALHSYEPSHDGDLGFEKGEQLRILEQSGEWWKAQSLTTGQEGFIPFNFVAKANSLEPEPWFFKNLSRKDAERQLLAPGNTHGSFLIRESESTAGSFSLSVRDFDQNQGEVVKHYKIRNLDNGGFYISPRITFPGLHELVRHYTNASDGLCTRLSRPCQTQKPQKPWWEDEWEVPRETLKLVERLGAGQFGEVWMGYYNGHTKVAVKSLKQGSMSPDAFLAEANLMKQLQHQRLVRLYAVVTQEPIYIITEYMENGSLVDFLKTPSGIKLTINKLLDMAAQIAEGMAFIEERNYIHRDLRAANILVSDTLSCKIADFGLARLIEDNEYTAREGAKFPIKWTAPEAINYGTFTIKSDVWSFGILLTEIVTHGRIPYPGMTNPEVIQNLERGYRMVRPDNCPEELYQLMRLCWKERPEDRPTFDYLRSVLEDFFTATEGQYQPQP

[24] = molecular target: Mitogen-activated protein kinase 1 (Homo sapiens) (UniProt P28482); assay: Inhibition of ERK2 at 30 uM by microfluidic mobility shift assay; method in brief: as §1
[25] = molecular target: MAP kinase-activated protein kinase 2 (Homo sapiens, UniProt P49137); assay: Inhibition of MAPKAPK2 at 30 uM by microfluidic mobility shift assay; method in brief: as §1
[26] = molecular target: T9, Tyrosine-protein kinase Lck; assay: Inhibition of LCK by microfluidic mobility shift assay; method in brief: as §2
Target sequence in this assay (P06239 whole entry): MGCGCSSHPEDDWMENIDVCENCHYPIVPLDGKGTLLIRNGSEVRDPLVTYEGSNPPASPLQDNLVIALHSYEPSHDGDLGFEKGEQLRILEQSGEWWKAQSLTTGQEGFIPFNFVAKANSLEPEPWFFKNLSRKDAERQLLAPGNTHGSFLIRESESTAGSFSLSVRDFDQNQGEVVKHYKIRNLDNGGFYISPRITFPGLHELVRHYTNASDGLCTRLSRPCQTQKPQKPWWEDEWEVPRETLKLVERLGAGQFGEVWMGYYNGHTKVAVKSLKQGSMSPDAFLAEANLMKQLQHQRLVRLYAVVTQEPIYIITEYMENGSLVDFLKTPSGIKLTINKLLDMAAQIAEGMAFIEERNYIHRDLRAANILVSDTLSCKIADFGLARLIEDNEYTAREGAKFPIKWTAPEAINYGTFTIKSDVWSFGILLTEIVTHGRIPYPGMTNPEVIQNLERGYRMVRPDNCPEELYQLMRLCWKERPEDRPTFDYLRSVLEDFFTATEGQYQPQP

[27] = molecular target: T3, Tyrosine-protein kinase ABL1; assay: Inhibition of ABL by microfluidic mobility shift assay; method in brief: as §2

T6 sequence (P12931 2-536 limits assumed): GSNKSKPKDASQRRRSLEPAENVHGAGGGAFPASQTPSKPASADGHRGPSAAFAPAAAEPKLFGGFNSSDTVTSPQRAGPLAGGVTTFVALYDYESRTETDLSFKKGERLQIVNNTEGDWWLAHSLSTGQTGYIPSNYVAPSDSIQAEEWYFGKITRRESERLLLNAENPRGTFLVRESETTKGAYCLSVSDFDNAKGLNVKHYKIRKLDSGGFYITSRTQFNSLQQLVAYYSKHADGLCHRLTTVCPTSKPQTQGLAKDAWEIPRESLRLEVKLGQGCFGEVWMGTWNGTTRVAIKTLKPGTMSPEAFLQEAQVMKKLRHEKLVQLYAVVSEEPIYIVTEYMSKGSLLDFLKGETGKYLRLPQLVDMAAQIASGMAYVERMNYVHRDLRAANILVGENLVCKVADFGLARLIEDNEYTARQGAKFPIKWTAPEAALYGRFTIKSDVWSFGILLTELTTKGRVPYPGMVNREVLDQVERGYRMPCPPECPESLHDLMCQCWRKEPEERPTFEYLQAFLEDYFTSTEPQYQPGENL
T7 sequence (Q16539 whole entry): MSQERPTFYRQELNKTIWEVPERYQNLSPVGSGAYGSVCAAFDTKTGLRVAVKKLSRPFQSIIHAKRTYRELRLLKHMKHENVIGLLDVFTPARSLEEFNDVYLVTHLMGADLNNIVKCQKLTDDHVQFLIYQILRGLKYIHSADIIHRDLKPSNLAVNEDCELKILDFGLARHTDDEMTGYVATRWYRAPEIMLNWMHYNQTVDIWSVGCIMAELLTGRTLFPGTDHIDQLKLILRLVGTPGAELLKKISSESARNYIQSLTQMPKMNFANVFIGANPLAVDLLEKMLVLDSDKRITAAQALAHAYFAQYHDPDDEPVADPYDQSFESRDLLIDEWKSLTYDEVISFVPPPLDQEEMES
T3 sequence (P00519 whole entry): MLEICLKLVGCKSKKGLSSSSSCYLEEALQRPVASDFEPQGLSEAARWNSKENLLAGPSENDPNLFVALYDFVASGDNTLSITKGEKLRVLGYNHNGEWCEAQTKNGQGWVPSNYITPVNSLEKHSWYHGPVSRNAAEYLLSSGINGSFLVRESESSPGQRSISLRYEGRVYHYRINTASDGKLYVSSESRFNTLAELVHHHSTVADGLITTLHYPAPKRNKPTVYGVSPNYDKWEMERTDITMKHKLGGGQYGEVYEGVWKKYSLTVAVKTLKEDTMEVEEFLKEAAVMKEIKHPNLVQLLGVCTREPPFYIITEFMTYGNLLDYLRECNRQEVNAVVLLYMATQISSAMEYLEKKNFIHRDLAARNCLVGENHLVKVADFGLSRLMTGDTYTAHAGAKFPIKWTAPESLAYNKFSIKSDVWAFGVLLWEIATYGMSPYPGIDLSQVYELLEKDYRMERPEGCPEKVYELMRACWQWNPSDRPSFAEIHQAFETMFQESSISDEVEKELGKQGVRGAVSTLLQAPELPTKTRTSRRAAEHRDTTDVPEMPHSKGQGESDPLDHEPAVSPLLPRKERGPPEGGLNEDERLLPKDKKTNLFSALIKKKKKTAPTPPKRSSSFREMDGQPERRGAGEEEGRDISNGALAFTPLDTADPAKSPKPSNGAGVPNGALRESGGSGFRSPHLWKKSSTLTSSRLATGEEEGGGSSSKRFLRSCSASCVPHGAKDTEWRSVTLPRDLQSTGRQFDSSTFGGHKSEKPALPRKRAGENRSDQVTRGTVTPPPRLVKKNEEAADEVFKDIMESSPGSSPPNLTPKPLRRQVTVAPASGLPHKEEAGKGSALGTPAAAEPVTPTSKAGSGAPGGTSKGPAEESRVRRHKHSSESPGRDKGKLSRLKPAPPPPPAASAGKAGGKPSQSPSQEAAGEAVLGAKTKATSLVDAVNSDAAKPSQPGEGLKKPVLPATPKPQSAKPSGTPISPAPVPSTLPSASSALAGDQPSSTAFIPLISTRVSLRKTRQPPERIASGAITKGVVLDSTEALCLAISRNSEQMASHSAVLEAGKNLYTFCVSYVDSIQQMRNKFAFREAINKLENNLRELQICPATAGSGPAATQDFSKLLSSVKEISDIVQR
Sequence of Insulin receptor (Homo sapiens) (P06213 28-758 limits assumed): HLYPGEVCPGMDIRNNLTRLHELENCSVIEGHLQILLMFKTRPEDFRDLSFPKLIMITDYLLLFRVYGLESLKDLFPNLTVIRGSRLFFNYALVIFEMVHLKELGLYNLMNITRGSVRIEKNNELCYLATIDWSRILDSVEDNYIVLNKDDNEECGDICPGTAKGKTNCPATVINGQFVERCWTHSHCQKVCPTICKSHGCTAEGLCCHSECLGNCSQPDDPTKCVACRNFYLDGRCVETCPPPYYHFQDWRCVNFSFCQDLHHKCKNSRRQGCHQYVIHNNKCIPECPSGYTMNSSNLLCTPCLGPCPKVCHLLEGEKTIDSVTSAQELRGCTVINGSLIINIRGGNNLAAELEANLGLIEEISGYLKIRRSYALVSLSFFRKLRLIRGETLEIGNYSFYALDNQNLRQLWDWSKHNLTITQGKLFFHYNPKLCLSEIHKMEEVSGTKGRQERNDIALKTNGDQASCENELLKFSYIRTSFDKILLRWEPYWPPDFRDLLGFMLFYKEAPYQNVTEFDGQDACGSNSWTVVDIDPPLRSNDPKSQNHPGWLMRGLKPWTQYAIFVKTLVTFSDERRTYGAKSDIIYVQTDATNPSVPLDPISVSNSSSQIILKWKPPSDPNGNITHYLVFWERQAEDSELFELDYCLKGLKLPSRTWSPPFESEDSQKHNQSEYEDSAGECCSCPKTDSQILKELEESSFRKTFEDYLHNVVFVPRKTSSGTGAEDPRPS
Sequence of Insulin receptor (Homo sapiens) (P06213 763-1382 limits assumed): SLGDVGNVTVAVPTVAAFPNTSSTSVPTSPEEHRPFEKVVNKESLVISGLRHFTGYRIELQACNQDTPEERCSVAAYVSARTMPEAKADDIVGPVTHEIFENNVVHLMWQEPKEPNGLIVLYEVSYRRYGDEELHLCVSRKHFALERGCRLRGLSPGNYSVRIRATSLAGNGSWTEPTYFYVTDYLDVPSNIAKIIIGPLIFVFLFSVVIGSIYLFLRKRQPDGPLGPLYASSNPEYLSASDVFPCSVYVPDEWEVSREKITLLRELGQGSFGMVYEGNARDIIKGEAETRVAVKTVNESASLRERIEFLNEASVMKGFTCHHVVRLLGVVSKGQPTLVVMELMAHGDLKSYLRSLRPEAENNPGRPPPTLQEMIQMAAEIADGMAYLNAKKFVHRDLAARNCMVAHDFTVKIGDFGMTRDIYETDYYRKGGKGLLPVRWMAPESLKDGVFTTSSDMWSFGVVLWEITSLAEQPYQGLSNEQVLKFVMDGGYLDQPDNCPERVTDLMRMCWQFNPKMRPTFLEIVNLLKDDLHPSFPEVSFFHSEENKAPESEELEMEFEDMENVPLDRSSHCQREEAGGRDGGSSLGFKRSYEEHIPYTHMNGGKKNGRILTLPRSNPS
Sequence of RAC-beta serine/threonine-protein kinase (Homo sapiens) (P31751 whole entry): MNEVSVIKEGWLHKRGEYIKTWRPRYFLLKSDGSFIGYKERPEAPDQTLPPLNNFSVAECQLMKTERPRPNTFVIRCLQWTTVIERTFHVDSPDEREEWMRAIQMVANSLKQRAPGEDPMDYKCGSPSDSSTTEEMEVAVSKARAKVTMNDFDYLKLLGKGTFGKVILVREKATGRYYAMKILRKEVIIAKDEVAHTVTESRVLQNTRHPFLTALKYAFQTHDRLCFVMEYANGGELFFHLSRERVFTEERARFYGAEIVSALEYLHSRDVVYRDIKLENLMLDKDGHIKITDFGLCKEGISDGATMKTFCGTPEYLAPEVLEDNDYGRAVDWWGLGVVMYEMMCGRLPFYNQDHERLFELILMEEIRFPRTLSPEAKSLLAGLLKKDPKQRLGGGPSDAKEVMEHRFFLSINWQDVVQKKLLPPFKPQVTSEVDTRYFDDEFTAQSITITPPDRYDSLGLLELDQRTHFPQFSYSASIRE

For Nc1c2c(=O)[nH]c(-c3ccccc3)cc2nn1-c1ccccc1, which inhibition [1] is on record?
The inhibition was 22%.

What about the inhibition [2] of the same molecule?
The inhibition was 38%.

What about the inhibition [3] of the same molecule?
The inhibition was 96%.

And the inhibition [4]?
Its inhibition is 96%.

And the inhibition [5]?
Its inhibition is 61%.

What about the inhibition [6] of the same molecule?
The inhibition was 13%.

What about the inhibition [7] of the same molecule?
The inhibition was 96%.

What about the solubility [8] of the same molecule?
The solubility was under 1 µg/mL.

And the inhibition [9]?
Its inhibition is 98%.

What about the pIC50 [10] of the same molecule?
The pIC50 was 5.89.

What about the inhibition of growth at 0.039 µM (MCF7) of the same molecule?
The inhibition of growth at 0.039 µM was 35%.

And the inhibition [11]?
The inhibition was -10%.

And the inhibition [12]?
Its inhibition is 2%.

What about the inhibition [13] of the same molecule?
The inhibition was -8%.

And the inhibition [14]?
The inhibition was 20%.

What about the inhibition [15] of the same molecule?
Its inhibition is 29%.

What about the inhibition [16] of the same molecule?
Its inhibition is 79%.

What about the pIC50 [17] of the same molecule?
The pIC50 was 5.85.

And the pIC50 [18]?
The pIC50 was 5.06.

What about the inhibition [19] of the same molecule?
Its inhibition is -1%.

And the inhibition [20]?
The inhibition was 23%.

And the pIC50 [21]?
The pIC50 was 6.06.

And the inhibition [22]?
Its inhibition is -2%.

What about the inhibition [23] of the same molecule?
The inhibition was 90%.

And the inhibition [24]?
Its inhibition is 12%.

And the inhibition [25]?
The inhibition was 2%.

And the pIC50 [26]?
Its pIC50 is 5.32.

And the pIC50 [27]?
The pIC50 was 5.82.

— ChEMBL document CHEMBL1811853, “Design and evaluation of 3-aminopyrazolopyridinone kinase inhibitors inspired by the natural product indirubin” (Bioorg Med Chem, 2011)
